Assay results from PubChem BioAssay.
Inconclusive results are not listed.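 Rule for the calls, unless noted: active = cell viability at or below a set limit in both duplicate runs, the limit being the all-compound median minus 4 SD (cut at about 23% in these data, passing the limit was not always enough); inconclusive = no clear call, values can overlap the other calls; inactive = the rest.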

How the values were obtained:
[1] = OD615 S. cerevisiae growth inhibition, permissive medium, pilot counter-assay, permissive growth control for S. cerevisiae lifespan shortening project (AID 705;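 active = growth inhibition above 25% in both replicates, a cutoff set 3 SD above the mean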); details: OD615, 24 h, at 10 µM, hits give high values
In short: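 System: S. cerevisiae with engineered DeaD lifespan system / Measured by: absorbance (optical density) at 615 nm / Read-out: reduction in yeast growth (OD615) / Times: 4 h cell pre-growth, 24 h exposure at 30 °C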

[2] = Restrictive medium S. cerevisiae growth inhibition, OD615, pilot screen of yeast lifespan reduction project, restrictive growth control (AID 706;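 active = growth inhibition above a set limit, 3 SD over mean compound inhibition, in both replicates, cut at about 43% in these data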;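 note: modified DeaD lifespan yeast strain shifted to restrictive glucose medium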); details: OD615, 48 h, at 10 µM, hits give high values
In short: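 System: Engineered S. cerevisiae DeaD strain | Buffer or medium: Glucose-based CSMM-D restrictive medium | Schedule: 4 h pre-incubation, 48 h exposure at 30 °C | Technique: Optical density at 615 nm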

[3] = viability gain of MRP-1-high H69AR cells under doxorubicin, pilot screen, MRP-1 activator project, CellTiter-Glo, duplicate (AID 807;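 active = viability increase at or above a cutoff of the median across tested compounds plus 3 SD, cut at about 8.5% in these data, passing the limit was not always enough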;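 note: compound pretreatment 18-22 h then 72 h combined with doxorubicin; 0% = doxorubicin alone and 100% = vehicle without doxorubicin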); details: H69AR viability with doxorubicin, CellTiter-Glo luminescence; at 10 µM; hits give high values
[4] = growth suppression of beta-catenin knockout HCT116, pilot screen, human colon tumor cells (AID 823); details: CellTiter-Glo, 60 h, at 10 µM, hits give low values;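 note: 0% = wells killed by 20 µM Hyamine and 100% = untreated DMSO cell wells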
[5] = growth suppression of PTEN-deleted HCT116, pilot screen, cell-based, HCT116 clonal line, CellTiter-Glo (AID 824;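 active = viability at or below 27.92% in each of two runs, the all-compound median minus 4 SD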;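 note: 0% = 20 µM Hyamine control and 100% = vehicle cell control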); details: 60 h, at 10 µM, hits give low values
[6] = inhibitors of the yeast RAM network, pilot screen, dse1pr::URA3 reporter, 5-FOA selection (AID 869;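 active = inhibition over a set limit, the all-compound mean plus 3 SD, in both replicate runs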;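 note: 0% = DMSO wells with no growth and 100% = 10 µM 1-NA-PP1 with full growth; RAM network block rescues cells from 5-FOA so hits raise OD615 growth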); details: S. cerevisiae dse1pr::URA3 5-FOA growth, OD615, 2 d; at 10 µM; hits give high values; strain carries analog-sensitive mutant Cbk1 kinase
[7] = RAM signaling pathway blockade in yeast – S. cerevisiae, Pdr1DBD-CYC8 efflux-inhibited sensitized strain, primary screen (AID 1298;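 active = RAM network inhibition above 8.4% in each of two replicates, 3 SD over the compound average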;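 note: 0% = DMSO untreated cells without growth and 100% = 10 µM 1-NA-PP1 full growth; higher means more yeast growth rescued from 5-FOA killing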); details: S. cerevisiae cbk1-as DSE1-URA3 strain, 5-FOA growth OD615, 2 d; at 50 µM; hits give high values

N#Cc1nc(COc2cccc(Cl)c2)oc1NCc1ccco1
inactive: growth inhibition [1] -14% | growth inhibition [2] 3.77% | viability increase [3] -2.87% | viability [4] 89% | viability [5] 89.4% | inhibition [6] 1.65% | RAM network inhibition [7] 7.41%

Cc1cc(C)nc(NS(=O)(=O)c2ccc(NC(=O)c3ccc4c(c3)OCO4)cc2)n1
inactive: growth inhibition [1] -6.52% | growth inhibition [2] -0.9% | viability increase [3] 5.22% | viability [4] 100% | viability [5] 95.9% | inhibition [6] 1.28% | RAM network inhibition [7] -0.21%

CC1CN(Cc2nc3c(c(=O)n(C)c(=O)n3C)n2Cc2ccc(Cl)cc2)CC(C)O1 (stereo not given)
inactive: growth inhibition [1] -3.79% | growth inhibition [2] 0.39% | viability increase [3] -0.99% | viability [4] 91.6% | viability [5] 91.9% | inhibition [6] 2.13% | RAM network inhibition [7] 4.34%

COc1ccc(C(=O)Nc2cccc(C(C)=O)c2)cc1S(=O)(=O)N1CCOCC1
inactive: growth inhibition [1] -23.9% | growth inhibition [2] -18.5% | viability increase [3] -1.76% | viability [4] 92% | viability [5] 96% | inhibition [6] 2.08% | RAM network inhibition [7] 2.08%

Cc1ccc(N(C(C)C(=O)O)S(=O)(=O)c2cccnc2)cc1 (stereo not given)
inactive: growth inhibition [1] 2.72% | growth inhibition [2] 0.165% | viability increase [3] -1.52% | viability [4] 95.1% | viability [5] 101% | inhibition [6] -0.19% | RAM network inhibition [7] 1.61%

CC1CC(C)CN(CCCNC(=O)CNC(=O)Cn2ccc3ccccc3c2=O)C1 (stereo not given)
inactive: growth inhibition [1] -3% | growth inhibition [2] -19.7% | viability increase [3] -0.78% | viability [4] 104% | viability [5] 98.9% | inhibition [6] 0.76% | RAM network inhibition [7] 2.22%

O=c1oc2c3c4c(cc2c2c1CCC2)OCCN4CCC3
inactive: growth inhibition [1] -8.18% | growth inhibition [2] -0.795% | viability increase [3] -7.31% | viability [4] 58.3% | viability [5] 67.3% | inhibition [6] 0.055% | RAM network inhibition [7] 5.48%

CCOC(=O)CN1CC23C=CC(O2)C(C(=O)NC2CCCCCC2)C3C1=O (stereo not given)
inactive: growth inhibition [1] -6.04% | growth inhibition [2] 3.45% | viability increase [3] -2.93% | viability [4] 99.3% | viability [5] 94.5% | inhibition [6] 1.36% | RAM network inhibition [7] 0.37%

CCOC(=O)N1CCC(NC(=O)CS(=O)(=O)Cc2nc(-c3ccc(C)cc3)oc2C)CC1
inactive: growth inhibition [1] -20.3% | growth inhibition [2] -37.1% | viability increase [3] 0.42% | viability [4] 75.3% | viability [5] 81.3% | inhibition [6] 0.44% | RAM network inhibition [7] 0.36%

CCOc1ccccc1NC(=O)Cn1cnc2c(nnn2-c2cccc(OC)c2)c1=O
inactive: growth inhibition [1] -2.45% | growth inhibition [2] -1.71% | viability increase [3] -1.23% | viability [4] 87.2% | viability [5] 73.3% | inhibition [6] 3.82% | RAM network inhibition [7] 4.89%

Cc1nn(-c2ccccc2)c2c1C(c1ccncc1)C(C#N)=C(N)O2 (stereo not given)
inactive: growth inhibition [1] -12.9% | growth inhibition [2] -0.78% | viability increase [3] -0.07% | viability [4] 92.8% | viability [5] 89.6% | inhibition [6] 0.975% | RAM network inhibition [7] 4.36%

CCCCN(C)C(=O)c1c[nH]c2ccc(S(=O)(=O)N3CCOCC3)cc2c1=O
inactive: growth inhibition [1] -5.67% | growth inhibition [2] -15.5% | viability increase [3] 0.64% | viability [4] 109% | viability [5] 98.8% | inhibition [6] 2.05% | RAM network inhibition [7] 5.01%

Cn1c(=O)n(C)c2cc(S(=O)(=O)O)ccc21
inactive: growth inhibition [1] 5.19% | growth inhibition [2] 4.85% | viability increase [3] -1.08% | viability [4] 97% | viability [5] 95% | inhibition [6] 1.38% | RAM network inhibition [7] 0.76%

Cc1cccc(C)c1N1C(=O)c2ccccc2C1=O
inactive: growth inhibition [1] -6.34% | growth inhibition [2] -3.44% | viability increase [3] -1.87% | viability [4] 105% | viability [5] 92.7% | inhibition [6] 0.535% | RAM network inhibition [7] 2.47%

CCOC(=O)c1cnc2c(C)c(Cl)ccc2c1N1CCOCC1
inactive: growth inhibition [1] -1.27% | growth inhibition [2] -2.46% | viability increase [3] -6.05% | viability [4] 77% | viability [5] 81.3% | inhibition [6] 0.755% | RAM network inhibition [7] 3.29%

CC(=O)N1CCC(N(CCN2CCOCC2)C(=O)Nc2ccc(Cl)c(Cl)c2)CC1
inactive: growth inhibition [1] -8.97% | growth inhibition [2] -0.8% | viability increase [3] -1.49% | viability [4] 97% | viability [5] 95.6% | inhibition [6] 2.5% | RAM network inhibition [7] 1.45%

CCc1ccc(N2CCN(C(=O)c3ccc(OC)c(OC)c3)CC2)cc1
inactive: growth inhibition [1] -15.2% | growth inhibition [2] -8.32% | viability increase [3] 2.36% | viability [4] 57.3% | viability [5] 79% | inhibition [6] 0.975% | RAM network inhibition [7] 2.51%

CCCN(CCC)CCNC(=O)Cn1cnc2sc(C)c(S(=O)(=O)N3CCOCC3)c2c1=O
inactive: growth inhibition [1] -0.07% | growth inhibition [2] -5.45% | viability increase [3] -2.63% | viability [4] 95.3% | viability [5] 98% | inhibition [6] 0.875% | RAM network inhibition [7] 2.96%

Cc1cc(NC(=O)c2cc3n(n2)C(C(F)(F)F)CC(c2ccco2)N3)no1 (stereo not given)
inactive: growth inhibition [1] 5.72% | growth inhibition [2] 5.53% | viability increase [3] -0.69% | viability [4] 98.8% | viability [5] 94.6% | inhibition [6] 0.475% | RAM network inhibition [7] 1.13%

O=C(Nc1ccc(N2CCN(C(=O)c3ccccc3)CC2)c(Cl)c1)c1ccco1
inactive: growth inhibition [1] 4.29% | growth inhibition [2] 14.1% | viability increase [3] -3.69% | viability [4] 67% | viability [5] 75.9% | inhibition [6] 3.31% | RAM network inhibition [7] 5.57%

CC1CCN(c2nc3ccccc3nc2C(C#N)S(=O)(=O)c2ccccc2)CC1 (stereo not given)
inactive: growth inhibition [1] -32.5% | growth inhibition [2] -14.6% | viability increase [3] -2.55% | viability [4] 91.4% | viability [5] 95.1% | inhibition [6] 1.22% | RAM network inhibition [7] 4.37%

CCc1ccccc1S(=O)(=O)Cc1ccc(C(=O)NC(C)C)o1
inactive: growth inhibition [1] -2.43% | growth inhibition [2] -2.4% | viability increase [3] -1.52% | viability [4] 107% | viability [5] 97.6% | inhibition [6] 1.24% | RAM network inhibition [7] 3.36%

Cc1nc(N2CCN(C(=O)c3ccco3)CC2)c2c3c(sc2n1)CCC3
inactive: growth inhibition [1] -10.5% | growth inhibition [2] 5.55% | viability increase [3] -1.12% | viability [4] 79.8% | viability [5] 83% | inhibition [6] 1.16% | RAM network inhibition [7] 5%

COc1ccc(-n2nc3c(c2NC(=O)C24CC5CC(CC(C5)C2)C4)CS(=O)C3)cc1 (stereo not given)
inactive: growth inhibition [1] 1.36% | growth inhibition [2] 9.3% | viability increase [3] -0.78% | viability [4] 97.2% | viability [5] 93.5% | inhibition [6] -0.08% | RAM network inhibition [7] -1.31%

CC1CCCCN1CCCNC(=O)C1CCN(c2nc3ccccc3o2)CC1 (stereo not given)
inactive: growth inhibition [1] -2.48% | growth inhibition [2] -4.11% | viability increase [3] -0.83% | viability [4] 99.9% | viability [5] 97.8% | inhibition [6] 0.5% | RAM network inhibition [7] 3.1%

CC(C)Cc1ccc(C#N)c(SCC(N)=O)n1
inactive: growth inhibition [1] -8.16% | growth inhibition [2] -9.82% | viability increase [3] -2.54% | viability [4] 97.2% | viability [5] 92.1% | inhibition [6] 2.18% | RAM network inhibition [7] 3.19%

COc1ccc(F)cc1S(=O)(=O)Nc1ccc2c(c1)OCCO2
inactive: growth inhibition [1] -3.12% | growth inhibition [2] -5.07% | viability increase [3] -1.33% | viability [4] 91.1% | viability [5] 86.6% | inhibition [6] 2.45% | RAM network inhibition [7] 2.35%

COc1ccc(-c2nnc(SCC(=O)Nc3cc(F)ccc3C)o2)cc1
inactive: growth inhibition [1] -4.83% | growth inhibition [2] 4.39% | viability increase [3] 1.69% | viability [4] 101% | viability [5] 97.6% | inhibition [6] 2.44% | RAM network inhibition [7] 0.58%

COc1cc(NS(=O)(=O)c2ccc(NC(=O)C34CC5CC(CC(C5)C3)C4)cc2)ncn1
inactive: growth inhibition [1] -0.475% | growth inhibition [2] -24.6% | viability increase [3] -1.47% | viability [4] 98.1% | viability [5] 91.9% | inhibition [6] 2.73% | RAM network inhibition [7] 8.43%

O=C(Cn1cnc2c(nnn2-c2ccccc2)c1=O)NCC1CCCO1 (stereo not given)
inactive: growth inhibition [1] -6.44% | growth inhibition [2] 8.14% | viability increase [3] -2.94% | viability [4] 100% | viability [5] 94.3% | inhibition [6] 1.41% | RAM network inhibition [7] 1.65%

CCCCCCC1C(C#N)=C(N)OC2=C1C(=O)CCC2 (stereo not given)
inactive: growth inhibition [1] -12% | growth inhibition [2] -14.4% | viability increase [3] -2.64% | viability [4] 101% | viability [5] 92% | inhibition [6] 3.6% | RAM network inhibition [7] 4.66%

COc1ccccc1N(CC(=O)Nc1ccccc1C)S(C)(=O)=O
inactive: growth inhibition [1] -5.63% | growth inhibition [2] -10.8% | viability increase [3] -3.72% | viability [4] 94.7% | viability [5] 95.7% | inhibition [6] 1.12% | RAM network inhibition [7] 1.62%

CC(Oc1ccc(Cl)cc1Cl)C(=O)NCCN1CCOCC1 (stereo not given)
inactive: growth inhibition [1] -8.7% | growth inhibition [2] 4.87% | viability increase [3] -2.33% | viability [4] 100% | viability [5] 97.5% | inhibition [6] -0.29% | RAM network inhibition [7] 1.53%

O=C(COC(=O)c1cnccn1)c1ccc(Br)cc1
inactive: growth inhibition [1] -9.27% | growth inhibition [2] -14.4% | viability increase [3] 0.41% | viability [4] 101% | viability [5] 96.7% | inhibition [6] 1.94% | RAM network inhibition [7] 2.72%

CC1(C)CC(=O)C=C(NCCN2CCN(C(=O)Nc3ccc(Cl)c(Cl)c3)CC2)C1
inactive: growth inhibition [1] 13.1% | growth inhibition [2] 8.88% | viability increase [3] -3.81% | viability [4] 94.8% | viability [5] 90.1% | inhibition [6] -0.235% | RAM network inhibition [7] 3.08%
